In ChEMBL document CHEMBL1136830, “Design and synthesis of dimeric HIV-1 integrase inhibitory peptides” (Bioorg Med Chem Lett, 2003) one finds IC50 data, which are given here for six molecules.

The target in assay [1] is T1, Human immunodeficiency virus type 1 integrase (Human immunodeficiency virus 1, UniProt Q7ZJM1). Briefly: In vitro inhibitory activity against HIV-1 integrase enzyme strand transfer process. In a few lines: (§1)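 HIV-1 integrase (500 nM) pre-incubated with peptides for 20 min at room temperature in 50 mM MOPS pH 7.2, 7.5 mM NaCl, 7.5 mM MnCl2, 5% glycerol. The 3'-processing and strand-transfer reactions were then run by an earlier published method with these changes. IC50 values were reported for each step.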

Assay [2] deals with T1, Human immunodeficiency virus type 1 integrase. The experiment in a line: In vitro inhibitory activity against HIV-1 integrase enzyme 3'-end processing. In a few lines: as §1

Starred links: 1 amine or outer side, 2 acyl side, 3 side chain; linkers in the order of their positions; H or OH if unused. Positions of bridges follow the written chain, without caps; N, C: chain ends. Non-standard residues stand in square brackets, D forms with d. Residues, ends and D or L forms follow the SMILES beside them. Chains are numbered I, II in the order given. X1 = O=C([C@@H](CC[*:3])N[*:1])[*:2]; CH2 = C([*:1])[*:2]

T1 sequence (Q7ZJM1 whole entry): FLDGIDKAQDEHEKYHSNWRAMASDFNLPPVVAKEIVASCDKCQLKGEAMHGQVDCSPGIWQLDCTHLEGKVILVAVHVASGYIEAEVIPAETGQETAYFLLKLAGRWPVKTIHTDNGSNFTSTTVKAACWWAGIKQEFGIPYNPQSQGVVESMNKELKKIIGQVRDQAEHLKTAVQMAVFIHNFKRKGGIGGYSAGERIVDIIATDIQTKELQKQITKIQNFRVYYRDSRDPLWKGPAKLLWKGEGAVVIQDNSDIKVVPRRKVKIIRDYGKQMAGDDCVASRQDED

As for `NCCCC[C@H](NC(=O)[C@H](CSSC[C@H](NC(=O)[C@@H](N)Cc1c[nH]cn1)C(=O)N[C@@H](CCCCN)C(=O)N[C@@H](Cc1ccccc1)C(=O)N[C@@H](Cc1c[nH]c2ccccc12)C(=O)N[C@@H](Cc1c[nH]c2ccccc12)C(N)=O)NC(=O)[C@@H](N)Cc1c[nH]cn1)C(=O)N[C@@H](Cc1ccccc1)C(=O)N[C@@H](Cc1c[nH]c2ccccc12)C(=O)N[C@@H](Cc1c[nH]c2ccccc12)C(N)=O` (I: H-HCKFWW-NH2 / II: H-HCKFWW-NH2; disulfide I:2-II:2), the IC50 in assay [1] was found to be 58 µM; in assay [2] it was 81 µM.
On the same counts, the results for `NCCCC[C@H](NC(=O)[C@H](CSC[C@H](NC(=O)[C@@H](N)Cc1c[nH]cn1)C(=O)N[C@@H](CCCCN)C(=O)N[C@@H](Cc1ccccc1)C(=O)N[C@@H](Cc1c[nH]c2ccccc12)C(=O)N[C@@H](Cc1c[nH]c2ccccc12)C(N)=O)NC(=O)[C@@H](N)Cc1c[nH]cn1)C(=O)N[C@@H](Cc1ccccc1)C(=O)N[C@@H](Cc1c[nH]c2ccccc12)C(=O)N[C@@H](Cc1c[nH]c2ccccc12)C(N)=O` are 19 µM and 67 µM.
On the same counts, the results for `NCCCC[C@H](NC(=O)[C@@H](CCSCC[C@@H](NC(=O)[C@@H](N)Cc1c[nH]cn1)C(=O)N[C@@H](CCCCN)C(=O)N[C@@H](Cc1ccccc1)C(=O)N[C@@H](Cc1c[nH]c2ccccc12)C(=O)N[C@@H](Cc1c[nH]c2ccccc12)C(N)=O)NC(=O)[C@@H](N)Cc1c[nH]cn1)C(=O)N[C@@H](Cc1ccccc1)C(=O)N[C@@H](Cc1c[nH]c2ccccc12)C(=O)N[C@@H](Cc1c[nH]c2ccccc12)C(N)=O` are 63 µM and 59 µM.
With `NCCCC[C@H](NC(=O)[C@H](CSCC[C@@H](NC(=O)[C@@H](N)Cc1c[nH]cn1)C(=O)N[C@@H](CCCCN)C(=O)N[C@@H](Cc1ccccc1)C(=O)N[C@@H](Cc1c[nH]c2ccccc12)C(=O)N[C@@H](Cc1c[nH]c2ccccc12)C(N)=O)NC(=O)[C@@H](N)Cc1c[nH]cn1)C(=O)N[C@@H](Cc1ccccc1)C(=O)N[C@@H](Cc1c[nH]c2ccccc12)C(=O)N[C@@H](Cc1c[nH]c2ccccc12)C(N)=O` (I: H-H[X1]KFWW-NH2 / II: H-HCKFWW-NH2; thioether I:2-II:2), the IC50 worked out at 87 µM in assay [1] and 77 µM in assay [2].
For H-HCKFWW-NH2, the IC50 was 90 µM in assay [1] and 102 µM in assay [2].
In the case of `NCCCC[C@H](NC(=O)[C@H](CSCSC[C@H](NC(=O)[C@@H](N)Cc1c[nH]cn1)C(=O)N[C@@H](CCCCN)C(=O)N[C@@H](Cc1ccccc1)C(=O)N[C@@H](Cc1c[nH]c2ccccc12)C(=O)N[C@@H](Cc1c[nH]c2ccccc12)C(N)=O)NC(=O)[C@@H](N)Cc1c[nH]cn1)C(=O)N[C@@H](Cc1ccccc1)C(=O)N[C@@H](Cc1c[nH]c2ccccc12)C(=O)N[C@@H](Cc1c[nH]c2ccccc12)C(N)=O` (I: H-HCKFWW-NH2 / II: H-HCKFWW-NH2; linker I:2-II:2 via CH2), the IC50 in assay [1] was determined as 6.5 µM; in assay [2], 5.3 µM.
